Source: PubChem
GSIS activator: primary screen for activators of insulin secretion dependent on glucose, INS-1E cells, GLuc reporter luminescence; INS-1E GLuc reporter insulin secretion, 2-3 h; activation, % at 16.6 µM; 370,000 tested, 0.61% active;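 active = lowest replicate activation of at least 40%, so every replicate reaches that level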;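 note: 0% = median of neutral control wells and 100% = median of IBMX positive control wells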
dFosB act: mouse delta FosB homodimer activation; P13346; purified delta FosB, TAMRA-CDK5 oligo fluorescence polarization; percent of positive-control signal above neutral wells; activation, % at 25 µM; 340,000 tested, 0.99% active;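 active = mean activation above about 17%, with every replicate also reaching it, limit read from the data, passing the limit was not always enough; inconclusive = only one of the two conditions met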
Target sequence (P13346 whole entry, looked up): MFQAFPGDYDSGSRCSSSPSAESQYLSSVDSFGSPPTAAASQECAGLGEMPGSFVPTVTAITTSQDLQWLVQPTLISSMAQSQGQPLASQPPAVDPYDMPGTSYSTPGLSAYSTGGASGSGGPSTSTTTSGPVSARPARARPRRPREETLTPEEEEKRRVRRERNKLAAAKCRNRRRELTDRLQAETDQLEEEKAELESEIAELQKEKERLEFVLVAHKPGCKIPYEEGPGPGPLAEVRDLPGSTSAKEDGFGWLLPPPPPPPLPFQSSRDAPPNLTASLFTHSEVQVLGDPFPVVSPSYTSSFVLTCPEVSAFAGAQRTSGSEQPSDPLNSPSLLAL
HIV Env fusion: blocks HIV Env-driven cell-cell fusion; HeLa-JRFL Env/CEM21 cell fusion, luciferase; inhibition, % at 12.3 µM; 360,000 tested, 1.1% active; AID 651610;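 active = mean replicate inhibition score of at least 50 and every replicate individually at or above 50; inconclusive = only one of the two criteria met; inactive = mean below 50 and not all replicates reaching 50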;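 note: 0% = plate neutral controls and 100% = maraviroc near 300 nM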
CDK5 inh: inhibitors of human CDK5/p35 kinase; Q00535+Q15078; Recombinant CDK5/p35, ADP-Glo luminescence, 60 min; inhibition, % at 10 µM; 330,000 tested, 0.01% active;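 active = highest replicate inhibition of at least 50% and at least 75% of replicates reaching 50%; inconclusive = only one of the two criteria met; inactive = both criteria failed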;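 note: plate controls were DMSO neutral control for no effect and GW8510 at 10 µM for full effect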
Cneo AK release: causes C. neoformans cell lysis; adenylate kinase release luminescence, 4 h; normalised: neutral wells 0, clomiphene wells 100; 360,000 tested, 0.2% active; lysis activity, % at 15 µM; AID 651654;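 active = mean lysis activity across replicates of at least 80%, whatever share of replicates individually reach that level; inactive = mean lysis activity below 80%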
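Assay system: log-phase C. neoformans yeast / Quantity: yeast cell density of 5 × 10^6 cells/mL / Medium: fresh YPD growth medium / Compound: single dose / Timing: static 4 h at 37 °C with compound, 1 h detection / Measured by: adenylate kinase release luminescence / Read-out: lysis from increased AK signal / Benchmarks: Clomiphene as positive lysis control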
PAX8 reporter: lowers PAX8-driven luciferase in RMG-I cells; inhibition, % at 12.6 µM; 360,000 tested, 1.2% active; RMG-I TPO-luciferase reporter, SteadyGlo, 24 h;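 active = mean replicate inhibition at least 60% with every replicate also reaching 60%; inconclusive = only one of the two criteria is met; inactive = mean below 60% and not all replicates reaching 60%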;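 note: luciferase light reporting Pax8 driven TPO promoter activity; plate controls were median of neutral control wells for no effect and mitoxantrone controls for full effect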
The depositor's hits bear a star; [ ] = dose if it differs, or a comment. Compounds with a hit are over-represented: about 2.9% of the library has one in this group of screens.

How did CCCNC(=O)[C@@H]1[C@@H](CO)[C@@H]2Cn3c(ccc(C4=CCCC4)c3=O)[C@H]1N2C(=O)C1CC1 do in these assays?
GSIS activator: -6; Cneo AK release: 3; PAX8 reporter: 7

Results for C[C@H](CO)N1C[C@H](C)[C@@H](CN(C)Cc2ccc(Cl)c(Cl)c2)OCCCC[C@H](C)Oc2ccc(NC(=O)Nc3ccccc3)cc2C1=O ?
GSIS activator: 3; HIV Env fusion: 11[16.7 µM]; Cneo AK release: -2; PAX8 reporter: 87*

What do the screens show for `CC(=O)Nc1nc(-c2ccc([N+](=O)[O-])cc2)cs1`?
GSIS activator: 2; dFosB act: 2; HIV Env fusion: -15; CDK5 inh: -1; PAX8 reporter: -31

How did COc1ccc(NC(=O)Nc2ccc3c(c2)C(=O)N([C@@H](C)CO)C[C@@H](C)[C@H](CN(C)Cc2ccc(C(F)(F)F)cc2)O3)cc1 do in these assays?
GSIS activator: 6; HIV Env fusion: 13[16.7 µM]; Cneo AK release: 14; PAX8 reporter: 91*

How did O=C1C(Cl)=C(N2CCOCC2)C(=O)N1c1cccc(Cl)c1 do in these assays?
GSIS activator: 45*; dFosB act: -8; HIV Env fusion: -87; CDK5 inh: 0; Cneo AK release: 1

How did C[C@H]1CN([C@@H](C)CO)C(=O)Cc2cc(NC(=O)NC3CCCCC3)ccc2O[C@H]1CN(C)S(=O)(=O)c1ccc(Cl)cc1 do in these assays?
GSIS activator: -23; HIV Env fusion: -21[16.7 µM]; Cneo AK release: 5; PAX8 reporter: 79*

Results for CC(=O)OC1CC2C(C)(C)C(=O)C=CC2(C)C2CCC3(C)C(c4ccoc4)OC(=O)C4OC43C12C (configuration not stated) ?
GSIS activator: -8; Cneo AK release: 0

How did CN1CCN(C(=O)C[C@@H]2CC[C@H](NS(=O)(=O)c3cccc(F)c3)[C@@H](CO)O2)CC1 do in these assays?
GSIS activator: -2; HIV Env fusion: -6[16.7 µM]; Cneo AK release: 4; PAX8 reporter: 0

How did COC(=O)C1=C(C)NC2=C(C(=O)c3ccccc32)C1c1cccc(OC)c1 (configuration not stated) do in these assays?
dFosB act: -1; HIV Env fusion: 10; CDK5 inh: -9; Cneo AK release: 2; PAX8 reporter: -2

How did O=C(Nc1ccc(CN2CCOCC2)cc1)c1ccc(Br)o1 do in these assays?
GSIS activator: -6; dFosB act: -6; HIV Env fusion: -20; CDK5 inh: 2; Cneo AK release: 0; PAX8 reporter: -104

Results for C[C@H](CO)N1C[C@H](C)[C@@H](CN(C)Cc2ccc(Oc3ccccc3)cc2)Oc2ccc(NS(=O)(=O)c3cn(C)cn3)cc2CC1=O ?
GSIS activator: -30; HIV Env fusion: -31[16.7 µM]; Cneo AK release: 110*

What do the screens show for `CCN(C[C@H]1N[C@@](CC)(C(=O)OC)[C@H]2C(=O)N(Cc3ccccc3)C(=O)[C@@H]12)S(=O)(=O)c1ccc(-c2ccccc2)cc1`?
dFosB act: -1; HIV Env fusion: 33; CDK5 inh: 3; Cneo AK release: 0; PAX8 reporter: 2

What do the screens show for `Cc1cc(=O)oc2ccc(OC(=O)CN3C(=O)c4cccc([N+](=O)[O-])c4C3=O)cc12`?
dFosB act: -3; HIV Env fusion: -1; CDK5 inh: 0; PAX8 reporter: 147*

What do the screens show for `C[C@@H]1CCCCO[C@@H](CN(C)Cc2ccccc2)[C@@H](C)CN([C@H](C)CO)C(=O)c2cc(NS(=O)(=O)c3cccs3)ccc2O1`?
GSIS activator: 17; HIV Env fusion: -5[16.7 µM]; Cneo AK release: 1; PAX8 reporter: -8

What do the screens show for `COc1ccc(N/C=C/C(=O)c2ccc(Cl)cc2)cc1`?
GSIS activator: 112*; dFosB act: 1; HIV Env fusion: -131; CDK5 inh: 2; PAX8 reporter: -260

Results for COC(=O)C1=C(C(=O)OC)[C@]2([C@@H]3CC=CCN[C@@H](Cc4ccccc4)C(=O)N3Cc3ccccc3)C=C[C@H]1O2 ?
GSIS activator: 25; dFosB act: -7; HIV Env fusion: 73*; CDK5 inh: 0; Cneo AK release: 3; PAX8 reporter: 12

Results for O=[N+]([O-])c1ccc(/C=N/NC(=S)Nc2ccc(Cl)cc2Cl)s1 ?
GSIS activator: -19; dFosB act: -4; HIV Env fusion: -93; CDK5 inh: 0; Cneo AK release: -6; PAX8 reporter: 92*
